The first assay deals with Nucleic Acid. Nature of the assay: (§1) The compound was tested in vitro for its ability to initiate DNA replication. The class given is nucleic-acid assay. Particulars: Homo sapiens. An outline of the steps: (§2)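 Steroid dissolved in 100% ethanol, diluted with water (final ethanol ≤0.1%), tested at 10 nM in a HeLa cell extract in vitro replication system (extracts estrogen and progesterone receptor-negative) with plasmid template pX24 (hamster DHFR origin) or 30.4 (random human cDNA fragment). Compound preincubated with template DNA and precursor nucleotides, then remaining components added to start replication. DNA purified; synthesis measured by DpnI resistance assay with phosphoimager densitometry; expressed as % of untreated control, mean ± SD of at least two experiments.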
In the case of `CC(=O)[C@H]1CC[C@H]2[C@@H]3CCC4=CC(=O)CC[C@]4(C)[C@H]3CC[C@]12C`, the DNA was determined as 115%.

As to `COc1ccc2c(c1OC)CC[C@@H]1[C@@H]2CC[C@]2(C)C(=O)CC[C@@H]12`, the DNA is 63%.

As to `C[C@]12CC[C@@H]3c4ccc(O)cc4CC[C@H]3[C@@H]1C[C@@H](O)C2=O`, the DNA turned out to be 150%.

`COc1c(O)ccc2c1CC[C@@H]1[C@@H]2CC[C@]2(C)C(=O)CC[C@@H]12` displayed a DNA of 53%.

Consider `C[C@]12CC[C@@H]3c4cc(O)c(O)cc4CC[C@H]3[C@@H]1CCC2=O`, for which the DNA turned out to be 92%.

Molecule `C[C@]12CC[C@@H]3c4ccc(O)cc4CC[C@H]3[C@@H]1C[C@@H](O)[C@@H]2O` registered a DNA of 118%.

On to `C[C@]12CC[C@@H]3c4ccc(O)cc4CC[C@H]3[C@@H]1CCC2=O`, for which the DNA turned out to be 108%.

A further assay concerns Nucleic Acid. The assay is described as §1. It counts as functional. Particulars: Homo sapiens. An outline of the steps:
as §2
On to `C[C@]12CC[C@@H]3c4ccc(O)c(O)c4CCC3[C@@H]1CC[C@@H]2O` (single isomer, unassigned), for which the DNA was 53%.

Consider `C[C@]12CC[C@@H]3c4ccc(O)cc4CC[C@H]3[C@@H]1C[C@H](O)[C@H]2O`, for which the DNA amounted to 200%.

Molecule `C[C@]12CC[C@@H]3c4ccc(O)cc4CC[C@H]3[C@@H]1C[C@@H](O)[C@H]2O` displayed a DNA of 103%.

Take `C[C@]12CC[C@@H]3c4cc(O)c(O)cc4CCC3[C@@H]1CC[C@@H]2O` (single isomer, unassigned): the DNA stood at 52%.

In the case of `C[C@]12CC[C@@H]3c4ccc(O)cc4CC[C@H]3[C@@H]1CC(=O)[C@@H]2O`, the DNA was determined as 99%.

In turn, `C[C@]12CC[C@@H]3c4ccc(O)cc4CC[C@H]3[C@@H]1C[C@@H](O)[C@@H]2O` gave a DNA of 144%.

`C[C@]12CC[C@H]3C(CCC4=CC(=O)CC[C@@]43C)[C@@H]1CC[C@@H]2O` (single isomer, unassigned) showed a DNA of 72%.

The values are drawn from ChEMBL document CHEMBL1131528, “Effect of steroids on DNA synthesis in an in vitro replication system: initial quantitative structure-activity relationship studies and construction of a non-estrogen receptor pharmacophore” (J Med Chem, 1998).
